Values joined by “and” are separate entries in the source; they are usually repeats but may differ in a detail not shown here. Equal entries are not always repeated.
System: Fibroblast
Assay: Multiplex assay against human fibroblast
Type: toxicity, cell-based
How it was run: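 Imaging took place on a CQ1 microscope at 37°C and 5% CO2 once compound had been added to live cells stained at seeding with Hoechst33342, BioTracker Green Microtubule Cytoskeleton Dye, MitoTracker Red and Annexin V Alexa Fluor 680. CellPathfinder machine-learning gating classed cells as Hoechst high-intensity objects or normal cells, classed normal cells as having healthy, pyknosed or fragmented nuclei, and classed pyknosed cells as mitotic or apoptotic. Tubulin, mitochondrial-mass and membrane-permeability phenotypes are per cents of the healthy-nucleus cells.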

[1] = 12 h, 1 µM, compound concentration 1 uM
[2] = 12 h, 10 µM, compound concentration 10 uM
[3] = 24 h, 1 µM, compound concentration 1 uM
[4] = 24 h, 10 µM, compound concentration 10 uM
[5] = 48 h, 1 µM, compound concentration 1 uM
[6] = 48 h, 10 µM, compound concentration 10 uM

For `O=c1ccc2ccc(OCCCCN3CCN(c4cccc5sccc45)CC3)cc2[nH]1` [BREXPIPRAZOLE], the “Population Apoptotic (%)” value [1] was 56% and 48%, the “Population Fragmented Nuclei (%)” value [1] was 17% and 33% and the “Population Healthy Nuclei (%)” value [1] was 62% and 44%. The “Population Hoechst High Intensity Objects (%)” value [1] was 2% and 5%, the “Population Membrane Permeable-Phenotype (%)” value [1] was 0% and 2% and the “Population Mitochondria Different-Phenotype (%)” value [1] was 5% and 15%. The “Population Mitotic Cells (%)” value [1] was 44% and 51%, the “Population Normal (%)” value [1] was 97% and 94% and the “Population Pyknosed Nuclei (%)” value [1] was 20% and 21%. For the same molecule, the “Population Tubulin-Different-Phenotype (%)” value [1] was 41% and 73%, the “Total Cell Count” value [1] was 126 and 169 and the “Population Apoptotic (%)” value [2] was 68% and 45%. The “Population Fragmented Nuclei (%)” value [2] was 16% and 30%, the “Population Healthy Nuclei (%)” value [2] was 64% and 49% and the “Population Hoechst High Intensity Objects (%)” value [2] was 1% and 11%. For the same molecule, the “Population Membrane Permeable-Phenotype (%)” value [2] was 0% and 2%, the “Population Mitochondria Different-Phenotype (%)” value [2] was 39% and 25% and the “Population Mitotic Cells (%)” value [2] was 31% and 54%. For the same molecule, the “Population Normal (%)” value [2] was 98% and 88%, the “Population Pyknosed Nuclei (%)” value [2] was 19% and 20% and the “Population Tubulin-Different-Phenotype (%)” value [2] was 83% and 81%. For the same molecule, the “Total Cell Count” value [2] was 203 and 243, the “Population Apoptotic (%)” value [3] was 56% and 33% and the “Population Fragmented Nuclei (%)” value [3] was 17% and 32%. For the same molecule, the “Population Healthy Nuclei (%)” value [3] was 69% and 52%, the “Population Hoechst High Intensity Objects (%)” value [3] was 1% and 3% and the “Population Membrane Permeable-Phenotype (%)” value [3] was 0% and 2%. For the same molecule, the “Population Mitochondria Different-Phenotype (%)” value [3] was 8% and 14%, the “Population Mitotic Cells (%)” value [3] was 43% and 66% and the “Population Normal (%)” value [3] was 98% and 96%. The “Population Pyknosed Nuclei (%)” value [3] was 13% and 14%, the “Population Tubulin-Different-Phenotype (%)” value [3] was 43% and 76% and the “Total Cell Count” value [3] was 122 and 173. The “Population Apoptotic (%)” value [4] was 58% and 65%, the “Population Fragmented Nuclei (%)” value [4] was 13% and 30% and the “Population Healthy Nuclei (%)” value [4] was 54% and 40%. The “Population Hoechst High Intensity Objects (%)” value [4] was 13% and 19%, the “Population Membrane Permeable-Phenotype (%)” value [4] was 0% and the “Population Mitochondria Different-Phenotype (%)” value [4] was 63% and 34%. For the same molecule, the “Population Mitotic Cells (%)” value [4] was 41% and 34%, the “Population Normal (%)” value [4] was 86% and 80% and the “Population Pyknosed Nuclei (%)” value [4] was 31% and 28%. For the same molecule, the “Population Tubulin-Different-Phenotype (%)” value [4] was 85% and 71%, the “Total Cell Count” value [4] was 218 and 239 and the “Population Apoptotic (%)” value [5] was 62% and 60%. For the same molecule, the “Population Fragmented Nuclei (%)” value [5] was 24% and 42%, the “Population Healthy Nuclei (%)” value [5] was 62% and 51% and the “Population Hoechst High Intensity Objects (%)” value [5] was 4%. For the same molecule, the “Population Membrane Permeable-Phenotype (%)” value [5] was 0% and 1%, the “Population Mitochondria Different-Phenotype (%)” value [5] was 10% and 9% and the “Population Mitotic Cells (%)” value [5] was 37% and 40%. For the same molecule, the “Population Normal (%)” value [5] was 95%, the “Population Pyknosed Nuclei (%)” value [5] was 12% and 5% and the “Population Tubulin-Different-Phenotype (%)” value [5] was 52% and 67%. For the same molecule, the “Total Cell Count” value [5] was 133 and 175, the “Population Apoptotic (%)” value [6] was 62% and 44% and the “Population Fragmented Nuclei (%)” value [6] was 18% and 30%. The “Population Healthy Nuclei (%)” value [6] was 50% and 43%, the “Population Hoechst High Intensity Objects (%)” value [6] was 34% and the “Population Membrane Permeable-Phenotype (%)” value [6] was 0%. For the same molecule, the “Population Mitochondria Different-Phenotype (%)” value [6] was 60% and 20%, the “Population Mitotic Cells (%)” value [6] was 37% and 55% and the “Population Normal (%)” value [6] was 65%. For the same molecule, the “Population Pyknosed Nuclei (%)” value [6] was 31% and 26%, the “Population Tubulin-Different-Phenotype (%)” value [6] was 88% and 55% and the “Total Cell Count” value [6] was 208 and 317.

Source: ChEMBL document CHEMBL5724801, “EUbOPEN Chemogenomics Library - Multiplex” (2024)
